Measurements as given in ChEMBL document CHEMBL2384906, “Biological activity, design, synthesis and structure activity relationship of some novel derivatives of curcumin containing sulfonamides” (Eur J Med Chem, 2013).
In brackets after ≈: the same amount, converted by molar mass. Activity calls are given as the source filed them. The calls are words filed in the database; no cut-off is given here.

Legend:
Pseudomonas aeruginosa [1] = assay: Antimicrobial activity against Pseudomonas aeruginosa ATCC 15499 assessed as diameter of inhibition zone at 80 uM after 24 hrs by Kirby -Baur disc diffusion method; assay type: functional; settings: ATCC 15499, 24 h, read-out: DIZ
Outline: (§1)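 Kirby-Bauer disc diffusion was used. Acetone stocks (160 µM) were serially doubled down to 80, 40 and 20 µM. 4 µL of each went onto 5 mm sterile paper discs, which were dried 30 min at 50 °C. Inoculum was 1.5 × 10⁸ CFU/mL diluted to 3 × 10² CFU/mL, and 50 µL was spread on Mueller-Hinton agar. After 24 h at 37 °C the inhibition-zone diameter was measured. Ciprofloxacin served as positive control.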

Staphylococcus aureus [2] = assay: Antimicrobial activity against Staphylococcus aureus ATCC 11632 assessed as diameter of inhibition zone at 40 uM after 24 hrs by Kirby -Baur disc diffusion method; assay type: functional; settings: ATCC 11632, 24 h, read-out: DIZ; outline: as §1
HeLa = assay: Cytotoxicity against human HeLa cells after 24 hrs by MTT assay; assay type: functional, cell-based
Outline: (§2)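 The MTT assay seeded 5 × 10⁴ cells per well and grew them 24 h in RPMI 1640 with compound at 2.5–200 µM. Medium without cells was the blank and adriamycin the positive control. MTT was added for 4 h at 37 °C, formazan was solubilised, and absorbance was read at 570 nm. IC50 is the concentration that cuts viability 50% against untreated cells.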

Trichoderma viride [3] = assay: Antifungal activity against Trichoderma viride MTCC 1107 assessed as zone of inhibition at 40 uM after 48 hrs by disc diffusion method; assay type: functional; settings: MTCC 1107, 48 h, read-out: IZ
Outline: (§3)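 Spores from 4-day potato dextrose agar cultures, suspended in sterile water at 1.5 × 10⁵ CFU/mL. 0.2 mL was spread on potato dextrose agar. 5 mm filter-paper discs soaked with test compound were laid on the lawn. Incubation was 48 h at 28 °C, then the inhibition zone was measured in mm. Fluconazole was the positive control and acetone the negative control.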

Escherichia coli [4] = assay: Antimicrobial activity against Escherichia coli ATCC 35218 after 24 hrs by broth micro serial dilution method; assay type: functional; settings: ATCC 35218, 24 h
Outline: (§4)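 This was broth microdilution in autoclaved Mueller-Hinton broth. 150 µL of compound per well was serially diluted […], and 50 µL of test organism was added. Plates were incubated 24 h at 37 °C and optical density was read.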

Aspergillus flavus [5] = assay: Antifungal activity against Aspergillus flavus MTCC 1021 after 48 hrs; assay type: functional; settings: MTCC 1021, 48 h
Trichoderma viride [6] = assay: Antifungal activity against Trichoderma viride MTCC 1107 assessed as zone of inhibition at 20 uM after 48 hrs by disc diffusion method; assay type: functional; settings: MTCC 1107, 48 h, read-out: IZ; outline: as §3
Curvularia lunata [7] = assay: Antifungal activity against Curvularia lunata MTCC 581 assessed as zone of inhibition at 40 uM after 48 hrs by disc diffusion method; assay type: functional; settings: MTCC 581, 48 h, read-out: IZ; outline: as §3
Aspergillus niger [8] = assay: Antifungal activity against Aspergillus niger MTCC 1108 assessed as zone of inhibition at 80 uM after 48 hrs by disc diffusion method; assay type: functional; settings: MTCC 1108, 48 h, read-out: IZ; outline: as §3
Salmonella typhi [9] = assay: Antimicrobial activity against Salmonella typhi ATCC 23564 assessed as diameter of inhibition zone at 40 uM after 24 hrs by Kirby -Baur disc diffusion method; assay type: functional, Salmonella enterica subsp. enterica serovar Typhi; settings: Salmonella enterica, ATCC 23564, 24 h; read-out: DIZ
Trichoderma viride [10] = assay: Antifungal activity against Trichoderma viride MTCC 1107 assessed as zone of inhibition at 80 uM after 48 hrs by disc diffusion method; assay type: functional; settings: MTCC 1107, 48 h, read-out: IZ; outline: as §3
Aspergillus flavus [11] = assay: Antifungal activity against Aspergillus flavus MTCC 1021 assessed as zone of inhibition at 40 uM after 48 hrs by disc diffusion method; assay type: functional; settings: MTCC 1021, 48 h, read-out: IZ; outline: as §3
Bacillus cereus [12] = assay: Antimicrobial activity against Bacillus cereus MTCC 7350 after 24 hrs by broth micro serial dilution method; assay type: functional; settings: MTCC 7350, 24 h; outline: as §4
Bacillus cereus [13] = assay: Antimicrobial activity against Bacillus cereus MTCC 7350 assessed as diameter of inhibition zone at 40 uM after 24 hrs by Kirby -Baur disc diffusion method; assay type: functional; settings: MTCC 7350, 24 h, read-out: DIZ; outline: as §1
Bacillus cereus [14] = assay: Antimicrobial activity against Bacillus cereus MTCC 7350 assessed as diameter of inhibition zone at 80 uM after 24 hrs by Kirby -Baur disc diffusion method; assay type: functional; settings: MTCC 7350, 24 h, read-out: DIZ; outline: as §1
Salmonella typhi [15] = assay: Antimicrobial activity against Salmonella typhi ATCC 23564 assessed as diameter of inhibition zone at 20 uM after 24 hrs by Kirby -Baur disc diffusion method; assay type: functional, Salmonella enterica subsp. enterica serovar Typhi; settings: Salmonella enterica, ATCC 23564, 24 h; read-out: DIZ
Mus musculus = assay: Antiinflammatory activity in mouse assessed as inhibition of carrageenan-induced increase in paw volume at 200 mg/kg administered 1 hr prior to carrageenan challenge measured after 3 hrs relative to control; assay type: functional
Outline: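 Mice were fasted 2 h and placed in groups of five. Controls received saline i.p. Phenylbutazone was given at 100 mg/kg i.p., curcumin at 200 mg/kg i.p., and derivatives at 200 mg/kg. After 1 h, 0.1 mL of 1% carrageenan in saline was injected subplantar into the right hind paw. Paw volume was followed by plethysmometer for 3 h, and % inhibition was calculated as (Vc − Vt)/Vc × 100.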

Bacillus cereus [16] = assay: Antimicrobial activity against Bacillus cereus MTCC 7350 assessed as diameter of inhibition zone at 20 uM after 24 hrs by Kirby -Baur disc diffusion method; assay type: functional; settings: MTCC 7350, 24 h, read-out: DIZ; outline: as §1
QG-56 = assay: Cytotoxicity against human QG56 cells after 24 hrs by MTT assay; assay type: functional, cell-based; outline: as §2
Aspergillus niger [17] = assay: Antifungal activity against Aspergillus niger MTCC 1108 after 48 hrs; assay type: functional; settings: MTCC 1108, 48 h
Curvularia lunata [18] = assay: Antifungal activity against Curvularia lunata MTCC 581 after 48 hrs; assay type: functional; settings: MTCC 581, 48 h
Curvularia lunata [19] = assay: Antifungal activity against Curvularia lunata MTCC 581 assessed as zone of inhibition at 20 uM after 48 hrs by disc diffusion method; assay type: functional; settings: MTCC 581, 48 h, read-out: IZ; outline: as §3
Pseudomonas aeruginosa [20] = assay: Antimicrobial activity against Pseudomonas aeruginosa ATCC 15499 assessed as diameter of inhibition zone at 20 uM after 24 hrs by Kirby -Baur disc diffusion method; assay type: functional; outline: as §1
Staphylococcus aureus [21] = assay: Antimicrobial activity against Staphylococcus aureus ATCC 11632 assessed as diameter of inhibition zone at 20 uM after 24 hrs by Kirby -Baur disc diffusion method; assay type: functional; settings: ATCC 11632, 24 h, read-out: DIZ; outline: as §1
Aspergillus niger [22] = assay: Antifungal activity against Aspergillus niger MTCC 1108 assessed as zone of inhibition at 40 uM after 48 hrs by disc diffusion method; assay type: functional; settings: MTCC 1108, 48 h, read-out: IZ; outline: as §3
HCT-116 = assay: Cytotoxicity against human HCT116 cells after 24 hrs by MTT assay; assay type: functional, cell-based; outline: as §2
Escherichia coli [23] = assay: Antimicrobial activity against Escherichia coli ATCC 35218 assessed as diameter of inhibition zone at 80 uM after 24 hrs by Kirby -Baur disc diffusion method; assay type: functional; settings: ATCC 35218, 24 h, read-out: DIZ; outline: as §1
Aspergillus niger [24] = assay: Antifungal activity against Aspergillus niger MTCC 1108 assessed as zone of inhibition at 20 uM after 48 hrs by disc diffusion method; assay type: functional; settings: MTCC 1108, 48 h, read-out: IZ; outline: as §3
Curvularia lunata [25] = assay: Antifungal activity against Curvularia lunata MTCC 581 assessed as zone of inhibition at 80 uM after 48 hrs by disc diffusion method; assay type: functional; settings: MTCC 581, 48 h, read-out: IZ; outline: as §3
Salmonella typhi [26] = assay: Antimicrobial activity against Salmonella typhi ATCC 23564 after 24 hrs by broth micro serial dilution method; assay type: functional, Salmonella enterica subsp. enterica serovar Typhi; settings: Salmonella enterica, ATCC 23564, 24 h
Aspergillus flavus [27] = assay: Antifungal activity against Aspergillus flavus MTCC 1021 assessed as zone of inhibition at 20 uM after 48 hrs by disc diffusion method; assay type: functional; outline: as §3
Salmonella typhi [28] = assay: Antimicrobial activity against Salmonella typhi ATCC 23564 assessed as diameter of inhibition zone at 80 uM after 24 hrs by Kirby -Baur disc diffusion method; assay type: functional, Salmonella enterica subsp. enterica serovar Typhi; settings: Salmonella enterica, ATCC 23564, 24 h; read-out: DIZ
Staphylococcus aureus [29] = assay: Antimicrobial activity against Staphylococcus aureus ATCC 11632 after 24 hrs by broth micro serial dilution method; assay type: functional; settings: ATCC 11632, 24 h; outline: as §4
Escherichia coli [30] = assay: Antimicrobial activity against Escherichia coli ATCC 35218 assessed as diameter of inhibition zone at 40 uM after 24 hrs by Kirby -Baur disc diffusion method; assay type: functional; settings: ATCC 35218, 24 h, read-out: DIZ; outline: as §1
Aspergillus flavus [31] = assay: Antifungal activity against Aspergillus flavus MTCC 1021 assessed as zone of inhibition at 80 uM after 48 hrs by disc diffusion method; assay type: functional; settings: MTCC 1021, 48 h, read-out: IZ; outline: as §3
Trichoderma viride [32] = assay: Antifungal activity against Trichoderma viride MTCC 1107 after 48 hrs; assay type: functional; settings: MTCC 1107, 48 h
HepG2 = assay: Cytotoxicity against human HepG2 cells after 24 hrs by MTT assay; assay type: functional, cell-based; outline: as §2
Pseudomonas aeruginosa [33] = assay: Antimicrobial activity against Pseudomonas aeruginosa ATCC 15499 assessed as diameter of inhibition zone at 40 uM after 24 hrs by Kirby -Baur disc diffusion method; assay type: functional; settings: ATCC 15499, 24 h, read-out: DIZ; outline: as §1
Staphylococcus aureus [34] = assay: Antimicrobial activity against Staphylococcus aureus ATCC 11632 assessed as diameter of inhibition zone at 80 uM after 24 hrs by Kirby -Baur disc diffusion method; assay type: functional; settings: ATCC 11632, 24 h, read-out: DIZ; outline: as §1
Pseudomonas aeruginosa [35] = assay: Antimicrobial activity against Pseudomonas aeruginosa ATCC 15499 after 24 hrs by broth micro serial dilution method; assay type: functional; settings: ATCC 15499, 24 h; outline: as §4
Escherichia coli [36] = assay: Antimicrobial activity against Escherichia coli ATCC 35218 assessed as diameter of inhibition zone at 20 uM after 24 hrs by Kirby -Baur disc diffusion method; assay type: functional; settings: ATCC 35218, 24 h, read-out: DIZ; outline: as §1

COc1ccc(NS(=O)(=O)c2ccc(/N=C(/C=C(O)/C=C/c3ccc(O)c(OC)c3)\C=C\c3ccc(O)c(OC)c3)cc2)nn1
zone of inhibition at 80 µM (Pseudomonas aeruginosa [1]): 14 mm
zone of inhibition at 40 µM (Staphylococcus aureus [2]): 14 mm
IC50 (HeLa): 50 µM
zone of inhibition at 40 µM (Trichoderma viride [3]): 16 mm
MIC (Escherichia coli [4]): 20 µM (≈ 12.6 µg/mL)
MIC (Aspergillus flavus [5]): > 80 µM
zone of inhibition at 20 µM (Trichoderma viride [6]): 12 mm
zone of inhibition at 40 µM (Curvularia lunata [7]): 15 mm
zone of inhibition at 80 µM (Aspergillus niger [8]): 14 mm
zone of inhibition at 40 µM (Salmonella typhi [9]): 16 mm
zone of inhibition at 80 µM (Trichoderma viride [10]): 19 mm
zone of inhibition at 40 µM (Aspergillus flavus [11]): 9 mm
MIC (Bacillus cereus [12]): 20 µM (≈ 12.6 µg/mL)
zone of inhibition at 40 µM (Bacillus cereus [13]): 11 mm
zone of inhibition at 80 µM (Bacillus cereus [14]): 14 mm
zone of inhibition at 20 µM (Salmonella typhi [15]): 13 mm
inhibition in vivo at 200 mg/kg (Mus musculus): 35.4%
zone of inhibition at 20 µM (Bacillus cereus [16]): 9 mm
IC50 (QG-56): 25 µM
MIC (Aspergillus niger [17]): 40 µM (≈ 25.2 µg/mL)
MIC (Curvularia lunata [18]): 20 µM (≈ 12.6 µg/mL)
zone of inhibition at 20 µM (Curvularia lunata [19]): 12 mm
diameter of the inhibition zone (DIZ) (Pseudomonas aeruginosa [20]): inactive
zone of inhibition at 20 µM (Staphylococcus aureus [21]): 9 mm
zone of inhibition at 40 µM (Aspergillus niger [22]): 14 mm
IC50 (HCT-116): 25 µM
zone of inhibition at 80 µM (Escherichia coli [23]): 21 mm
zone of inhibition at 20 µM (Aspergillus niger [24]): 10 mm
zone of inhibition at 80 µM (Curvularia lunata [25]): 18 mm
MIC (Salmonella typhi [26]): 20 µM (≈ 12.6 µg/mL)
inhibition zone (IZ) (Aspergillus flavus [27]): inactive
zone of inhibition at 80 µM (Salmonella typhi [28]): 19 mm
MIC (Staphylococcus aureus [29]): 20 µM (≈ 12.6 µg/mL)
zone of inhibition at 40 µM (Escherichia coli [30]): 18 mm
zone of inhibition at 80 µM (Aspergillus flavus [31]): 10 mm
MIC (Trichoderma viride [32]): 20 µM (≈ 12.6 µg/mL)
IC50 (HepG2): 25 µM
zone of inhibition at 40 µM (Pseudomonas aeruginosa [33]): 10 mm
zone of inhibition at 80 µM (Staphylococcus aureus [34]): 17 mm
MIC (Pseudomonas aeruginosa [35]): 20 µM (≈ 12.6 µg/mL)
zone of inhibition at 20 µM (Escherichia coli [36]): 16 mm
